Laboratory results from ChEMBL document CHEMBL1811797, “Evolution from a natural flavones nucleus to obtain 2-(4-Propoxyphenyl)quinoline derivatives as potent inhibitors of the S. aureus NorA efflux pump” (J Med Chem, 2011).
pIC50: −log10 of the molar value. In brackets after ≈: the same amount, converted by molar mass. Blank lines part the entries; values can stand above or below the compound they belong to. Activity calls are given as the source filed them. The rule behind the calls is not given here.

Assays:
Staphylococcus aureus [1] = test: Antibacterial activity against NorA-expressing Staphylococcus aureus 1199B by M7-A7 CLSI microdilution method; type: functional
Staphylococcus aureus [2] = test: Antibacterial activity against wild-type Staphylococcus aureus ATCC 25923 by M7-A7 CLSI microdilution method; type: functional
Staphylococcus aureus [3] = test: Antibacterial activity against Staphylococcus aureus K1902 bearing norA-deficient mutation by M7-A7 CLSI microdilution method; type: functional
Staphylococcus aureus [4] = test: Antibacterial activity against Staphylococcus aureus K2378 bearing norA++ efficient mutation by M7-A7 CLSI microdilution method; type: functional
Staphylococcus aureus [5] = test: Antibacterial activity against wild-type norA expressing Staphylococcus aureus 1199 by M7-A7 CLSI microdilution method; type: functional
Staphylococcus aureus [6] = test: Antibacterial activity against Staphylococcus aureus 1199B norA++ and A116E GrlA mutation by M7-A7 CLSI microdilution method; type: functional
Staphylococcus aureus [7] = test: Potentiation of ciprofloxacin-antibacterial activity against wild-type Staphylococcus aureus ATCC 25923 assessed as reduction in ciprofloxacin MIC by M7-A7 CLSI microdilution method; type: functional, organism-based
[8] = molecular target: T1, Quinolone resistance protein NorA (Staphylococcus aureus) (UniProt P0A0J7); test: Inhibition of NorA in Staphylococcus aureus K2378 bearing norA++ efficient mutation assessed as reduction in ciprofloxacin MIC at 3.13 ug/mL
T1 sequence (whole entry): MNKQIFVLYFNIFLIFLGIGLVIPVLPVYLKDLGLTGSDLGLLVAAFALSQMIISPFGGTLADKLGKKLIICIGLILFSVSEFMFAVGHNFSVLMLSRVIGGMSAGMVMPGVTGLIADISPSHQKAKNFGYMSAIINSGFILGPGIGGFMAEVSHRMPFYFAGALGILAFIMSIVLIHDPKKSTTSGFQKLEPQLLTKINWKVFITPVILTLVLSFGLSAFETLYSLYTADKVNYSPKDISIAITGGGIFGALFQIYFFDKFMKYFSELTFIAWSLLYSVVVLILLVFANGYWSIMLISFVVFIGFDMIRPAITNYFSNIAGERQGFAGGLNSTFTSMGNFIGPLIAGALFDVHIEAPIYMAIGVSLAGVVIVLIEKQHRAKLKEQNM

[9] = molecular target: T1, Quinolone resistance protein NorA (Staphylococcus aureus); test: Inhibition of wild-type norA expressing Staphylococcus aureus 1199 assessed as reduction in ciprofloxacin MIC
[10] = molecular target: T1, Quinolone resistance protein NorA (Staphylococcus aureus); test: Inhibition of NorA in Staphylococcus aureus 1199B norA++ and A116E GrlA mutation assessed as reduction in ciprofloxacin MIC at >12.5 ug/mL
[11] = molecular target: T2, Quinolone resistance protein NorA (Staphylococcus aureus, UniProt P0A0J7); test: Inhibition of NorA in Staphylococcus aureus 1199B assessed as inhibition of ethidium bromide efflux dose response curve based fluorometric assay
T2 sequence (P0A0J7 whole entry): T1 sequence (whole entry)
In short: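 Fluorometric EtBr efflux (loss of EtBr) from S. aureus SA-1199B (norA-overexpressing); dose-response curves built to assess activity at concentrations below the 50 μM screening level; duplicate experiments, result expressed as mean total efflux over a 5 min time course; IC50 derived from the curves.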

Staphylococcus aureus [12] = test: Potentiation of ciprofloxacin-antibacterial activity against Staphylococcus aureus K1902 bearing norA-deficient mutation assessed as reduction in ciprofloxacin MIC at 0.78 ug/mL by M7-A7 CLSI microdilution method; type: functional
Staphylococcus aureus [13] = test: Potentiation of ciprofloxacin-antibacterial activity against Staphylococcus aureus K1902 bearing norA-deficient mutation assessed as reduction in ciprofloxacin MIC at >25 ug/mL by M7-A7 CLSI microdilution method; type: functional
[14] = molecular target: T1, Quinolone resistance protein NorA (Staphylococcus aureus); test: Inhibition of NorA in Staphylococcus aureus 1199B norA++ and A116E GrlA mutation assessed as reduction in ciprofloxacin MIC at 50 ug/mL
[15] = molecular target: T1, Quinolone resistance protein NorA (Staphylococcus aureus); test: Inhibition of NorA in Staphylococcus aureus K2378 bearing norA++ efficient mutation assessed as reduction in ciprofloxacin MIC at 1.56 ug/mL
[16] = molecular target: T1, Quinolone resistance protein NorA (Staphylococcus aureus); test: Inhibition of NorA in Staphylococcus aureus 1199B assessed as inhibition of ethidium bromide efflux at 50 uM by fluorimetry
In short: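 Fluorometric measurement of EtBr loss from norA-overexpressing SA-1199B, with compounds screened at 50 μM. Performed in duplicate; value is mean total efflux over a 5 min time course, expressed as percent inhibition.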

[17] = molecular target: T1, Quinolone resistance protein NorA (Staphylococcus aureus); test: Inhibition of NorA in Staphylococcus aureus 1199B norA++ and A116E GrlA mutation assessed as reduction in ciprofloxacin MIC at 100 ug/mL
[18] = molecular target: T1, Quinolone resistance protein NorA (Staphylococcus aureus); test: Inhibition of NorA in Staphylococcus aureus K2378 bearing norA++ efficient mutation assessed as reduction in ciprofloxacin MIC at 12.5 ug/mL
[19] = molecular target: T1, Quinolone resistance protein NorA (Staphylococcus aureus); test: Inhibition of NorA in Staphylococcus aureus K2378 bearing norA++ efficient mutation assessed as reduction in ciprofloxacin MIC at 6.25 ug/mL
[20] = molecular target: T1, Quinolone resistance protein NorA (Staphylococcus aureus); test: Inhibition of NorA in Staphylococcus aureus 1199B norA++ and A116E GrlA mutation assessed as reduction in ciprofloxacin MIC at >=12.5 ug/mL
[21] = molecular target: T1, Quinolone resistance protein NorA (Staphylococcus aureus); conditions: 1199B, 25 ug/mL

inhibition [16]: 63.7%
Compound: CCCOc1ccc(-c2cc(OC)c3ccccc3n2)cc1

inhibition [16]: 33.9%
Compound: CCCOc1ccc(-c2cc(=O)c3ccccc3n2C)cc1

inhibition [16]: 0%
Compound: COc1ccc(-c2cc(=O)c3ccccc3n2C)cc1

inhibition [16]: 0%
Compound: Cn1c(-c2ccc(OCCN3CCOCC3)cc2)cc(=O)c2ccccc21

inhibition [16]: 0%
Compound: Cn1c(-c2ccc(O)cc2)cc(=O)c2ccccc21

inhibition [16]: 0%
Compound: CCCOc1ccc(-c2cc(O)c3ccccc3n2)cc1

inhibition [16]: 0%
Compound: CCCOc1ccc(-c2cc(=O)c3cc(OC)c(OC)cc3n2C)cc1

The next lines start with the compound.

Compound: CCCOc1ccc(-c2cc(OCCN(CC)CC)c3ccccc3n2)cc1
MIC (Staphylococcus aureus [1]): > 241 µM
MIC (Staphylococcus aureus [2]): 100 µg/mL (≈ 264 µM)
MIC (Staphylococcus aureus [3]): 50 µg/mL (≈ 132 µM)
MIC (Staphylococcus aureus [4]): 50 µg/mL (≈ 132 µM)
MIC (Staphylococcus aureus [5]): > 100 µg/mL
MIC (Staphylococcus aureus [6]): > 100 µg/mL
Activity (Staphylococcus aureus [7]): inactive
fold change (FC) [8]: 16
inhibition [9]: inactive
fold change (FC) [10]: 8
pIC50 [11]: 5.15
fold change (FC) (Staphylococcus aureus [12]): 4
fold change (FC) (Staphylococcus aureus [13]): 8

Compound: CCCOc1ccc(-c2cc(=O)c3ccccc3n2CCN2CCCCC2)cc1
MIC (Staphylococcus aureus [1]): > 256 µM
MIC (Staphylococcus aureus [2]): > 100 µg/mL
MIC (Staphylococcus aureus [3]): > 100 µg/mL
MIC (Staphylococcus aureus [4]): > 100 µg/mL
MIC (Staphylococcus aureus [5]): > 100 µg/mL
MIC (Staphylococcus aureus [6]): > 100 µg/mL
Activity (Staphylococcus aureus [7]): inactive
inhibition [14]: inactive
fold change (FC) [15]: 4
inhibition [9]: inactive

Compound: COc1cc2c(=O)cc(-c3ccc(O)cc3)n(C)c2cc1OC
inhibition [16]: 0%

Compound: CCN(CC)CCOc1cc(-c2ccc(OCCN3CCCCC3)cc2)nc2ccccc12
MIC (Staphylococcus aureus [1]): > 223 µM
MIC (Staphylococcus aureus [2]): 100 µg/mL (≈ 223 µM)
MIC (Staphylococcus aureus [3]): 100 µg/mL (≈ 223 µM)
MIC (Staphylococcus aureus [4]): 100 µg/mL (≈ 223 µM)
MIC (Staphylococcus aureus [5]): > 100 µg/mL
MIC (Staphylococcus aureus [6]): > 100 µg/mL
Activity (Staphylococcus aureus [7]): inactive
inhibition [17]: inactive
fold change (FC) [18]: 4
inhibition [9]: inactive

Compound: CCCOc1ccc(-c2cc(OCCN3CCCCC3)c3ccccc3n2)cc1
MIC (Staphylococcus aureus [1]): 256 µM (≈ 100 µg/mL)
MIC (Staphylococcus aureus [2]): 100 µg/mL (≈ 256 µM)
MIC (Staphylococcus aureus [3]): 50 µg/mL (≈ 128 µM)
MIC (Staphylococcus aureus [4]): 50 µg/mL (≈ 128 µM)
MIC (Staphylococcus aureus [5]): 100 µg/mL (≈ 256 µM)
MIC (Staphylococcus aureus [6]): 100 µg/mL (≈ 256 µM)
Activity (Staphylococcus aureus [7]): inactive
fold change (FC) [19]: 16
inhibition [9]: inactive
fold change (FC) [20]: 16
pIC50 [11]: 5.15
fold change (FC) (Staphylococcus aureus [12]): 4
fold change (FC) (Staphylococcus aureus [13]): 8

Compound: COC(=O)[C@H]1[C@H]2C[C@@H]3c4[nH]c5cc(OC)ccc5c4CCN3C[C@H]2C[C@@H](OC(=O)c2cc(OC)c(OC)c(OC)c2)[C@@H]1OC [RESERPINE]
MIC (Staphylococcus aureus [1]): > 164 µM
MIC (Staphylococcus aureus [2]): > 100 µg/mL
MIC (Staphylococcus aureus [3]): > 100 µg/mL
MIC (Staphylococcus aureus [4]): > 100 µg/mL
MIC (Staphylococcus aureus [5]): > 100 µg/mL
MIC (Staphylococcus aureus [6]): > 100 µg/mL
Activity (Staphylococcus aureus [7]): inactive
inhibition [9]: inactive
pIC50 [11]: 5.15

Compound: Fc1ccc([C@@H]2CCNC[C@H]2COc2ccc3c(c2)OCO3)cc1 [PAROXETINE]
inhibition [16]: 89.7%
MIC (Staphylococcus aureus [1]): > 303 µM
MIC (Staphylococcus aureus [2]): > 100 µg/mL
MIC (Staphylococcus aureus [3]): > 100 µg/mL
MIC (Staphylococcus aureus [4]): 100 µg/mL (≈ 304 µM)
MIC (Staphylococcus aureus [5]): > 100 µg/mL
MIC (Staphylococcus aureus [6]): > 100 µg/mL
Activity (Staphylococcus aureus [7]): inactive
inhibition [9]: inactive
pIC50 [11]: 5.15
inhibition [21]: inactive

Compound: Cn1c(-c2ccc(O)cc2)cc(=O)c2cc(O)c(O)cc21
inhibition [16]: 0%

Compound: Cn1c(-c2ccccc2)cc(=O)c2cc(O)c(O)cc21
inhibition [16]: 0%
